Published values collected from several papers.
pIC50: −log10 of the molar value.
Cell line: MDA-MB-231
Read-out: cell growth or viability

The pIC50 of `COc1cccc2c1C(=O)c1c(O)c3c(c(O)c1C2=O)C[C@@](O)(C(=O)CO)C[C@@H]3O[C@H]1C[C@H](N)[C@H](O)[C@H](C)O1` is reported as 6.35 (SRB).
For `Cc1ccc2nc(-c3c(F)cccc3Cl)[nH]c2c1`, the pIC50 was 4.46 (MTT; 48 h).
For `Nc1ccn([C@@H]2O[C@H](CO)[C@@H](O)C2(F)F)c(=O)n1`, the pIC50 was 5.35 (resazurin; 72 h).
For `O=C1CCC2(Oc3cccc4cccc(c34)O2)c2c(O)ccc(O)c21`, the pIC50 was less than 4.60 (resazurin; 72 h).
`COc1ccnc(Nc2ccc3ncnc(Nc4cccc(C(F)(F)F)c4)c3c2)c1` gave a pIC50 of 5.18 (MTT; 24 h).
With `C[C@@H]1C[C@H](c2cccc(F)c2)c2c(cc3ccccn23)C(=O)O1` (racemic) the pIC50 was 4.10 (resazurin; 72 h).
For `CC(=O)O[C@H]1C(=O)[C@@]2(C)[C@H]([C@H](OC(=O)c3ccccc3)[C@]3(O)C[C@H](OC(=O)[C@H](O)[C@@H](NC(=O)c4ccccc4)c4ccccc4)C(C)=C1C3(C)C)[C@]1(OC(C)=O)CO[C@@H]1C[C@@H]2O`, the pIC50 was 8.29 (72 h).
With `COc1ccc(-c2nc(C(=O)Nc3nnc(-c4cc5ccccc5[nH]4)s3)cc3c2[nH]c2ccccc23)cc1` the pIC50 was 5.48 (MTT; 72 h).
The pIC50 of `COc1cc(/C=C2\SC(=O)NC2=O)ccc1OCc1ccc(Cl)cc1Cl` is reported as 4.59 (MTT; 48 h).
With `CCn1c(-c2nnc(NC(=O)c3cc4c([nH]c5ccccc54)c(-c4ccc(OC)cc4)n3)s2)cc2ccccc21` the pIC50 was 5.03 (MTT; 72 h).
`COc1ccc(Br)cc1/C=C/C(=O)c1ccc(NC(C)=O)cc1` gave a pIC50 of 5.52 (MTT; 48 h).
The pIC50 of `C=CCn1c(-c2ccc([N+](=O)[O-])cc2)nc2ccccc21` is reported as 4.36 (MTT).
The pIC50 of `O=C(Nc1nnc(-c2cc3ccccc3[nH]2)s1)c1cc2c([nH]c3ccccc32)c(-c2ccccc2)n1` is reported as 5.40 (MTT; 72 h).
The pIC50 of `Cc1ccc2nc(-c3ccc([N+](=O)[O-])cc3)n(Cc3ccccc3)c2c1` is reported as 5.09 (MTT).
The pIC50 of `CCN1CCN(Cc2ccc(Nc3ncc(F)c(-c4cc(F)c5nc(C)n(C(C)C)c5c4)n3)nc2)CC1` is reported as 5.78 (CCK-8).
The pIC50 of `Oc1cccc(-c2ccc3ncnc(Nc4cccc(C(F)(F)F)c4)c3c2)c1` is reported as 4.85 (MTT; 24 h).
`CC(=O)CC(=O)[c-]1cccc1.[Fe+2].c1cc[cH-]c1` gave a pIC50 of 4.33 (MTT; 96 h).
For `O=C(Nc1nnc(-c2cc3ccccc3[nH]2)s1)c1cc2c([nH]c3ccccc32)c(-c2ccc(F)cc2)n1`, the pIC50 was 5.17 (MTT; 72 h).
For `O=C(C=C[c-]1cccc1)c1sccc1Br.[Fe+2].c1cc[cH-]c1`, the pIC50 was 5.18 (MTT; 72 h).
With `C=CCNC1=C2C[C@@H](C)C[C@H](OC)[C@H](O)[C@@H](C)/C=C(\C)[C@H](OC(N)=O)[C@@H](OC)/C=C\C=C(/C)C(=O)NC(=CC1=O)C2=O` the pIC50 was 6.47 (MTT).
The pIC50 of `O=C1C[C@@H](c2ccc(O)cc2)Oc2cc(O)cc(O)c21` is reported as 5.53 (MTT; 48 h).
`COc1cccc([C@@H]2C[C@@H](C)OC(=O)c3cc4ccccn4c32)c1` (racemic) has a pIC50 of 4.28 (resazurin; 72 h).
The pIC50 of `Cc1cc(NS(=O)(=O)c2ccc(NC(=O)COc3ccc(C(C)(C)c4ccccc4)cc3)cc2)nc(C)n1` is reported as 4.41 (MTT; 48 h).
`FC(F)(F)c1cccc(Nc2ncnc3ccc(Nc4ccccc4)cc23)c1` has a pIC50 of 4.81 (MTT; 24 h).
The pIC50 of `CCCCCCCCCCCC(=O)Oc1c(C)c(O)c(C(=O)/C=C/c2ccccc2)c(OC)c1C` is reported as less than 4.30 (SRB; 72 h).
`C[C@@H]1C[C@H](c2ccc(Br)cc2)c2c(cc3ccccn23)C(=O)O1` (racemic) has a pIC50 of 4.78 (resazurin; 72 h).
The pIC50 of `CCOc1ccc(-c2nc3ccccc3n2Cc2ccccc2)cc1` is reported as 4.68 (MTT).
`FC(F)(F)c1cccc(Nc2ncnc3ccc(-c4ccc(CN5CCOCC5)cc4)cc23)c1` has a pIC50 of 5.07 (MTT; 24 h).
With `CC(=O)O[C@@]12CO[C@@H]1C[C@H](O)[C@@]1(C)C(=O)[C@H](O)C3=C(C)[C@@H](OC(=O)[C@H](O)[C@@H](NC(=O)OC(C)(C)C)c4ccccc4)C[C@@](O)([C@@H](OC(=O)c4ccccc4)[C@H]21)C3(C)C` the pIC50 was 8.66 (ATP luminescence; 72 h).
`CN(C)c1ccc2cc(C(=O)N[C@@H](CCCNC(=N)CCl)C(=O)NCc3ccccc3)ccc2c1` has a pIC50 of 5.15 (48 h).
`CC(=O)Nc1nc(C)c(-c2csc(Nc3ccccc3)n2)s1` gave a pIC50 of 4.80 (MTT; 72 h).
For `Oc1cccc(Nc2ccc3ncnc(Nc4cccc(C(F)(F)F)c4)c3c2)c1`, the pIC50 was 5.48 (MTT; 24 h).
With `C[C@@H]1C[C@@H](c2ccc3c(c2)OCO3)c2c(cc3ccccn23)C(=O)O1` (racemic) the pIC50 was 4.53 (resazurin; 72 h).
`Cc1nc(Nc2ncc(C(=O)Nc3c(C)cccc3Cl)s2)cc(N2CCN(CCO)CC2)n1` has a pIC50 of 4.60 (MTT; 24 h).
With `C[C@@H]1C[C@@H](c2cccc(Cl)c2)c2c(cc3ccccn23)C(=O)O1` (racemic) the pIC50 was less than 4.00 (resazurin; 72 h).
`Clc1ccccc1-c1nc2ccccc2[nH]1` gave a pIC50 of 4.30 (MTT; 48 h).
`CC(C)C(=O)Nc1ccc([N+](=O)[O-])c(C(F)(F)F)c1` gave a pIC50 of less than 4.30 (CCK-8; 48 h).
The pIC50 of `COc1ccc(/C=C/C(=O)c2cc(Br)ccc(=O)c2O)cc1` is reported as 5.26 (MTT; 48 h).
`Oc1ccc(Br)cc1-c1nc2ccccc2[nH]1` gave a pIC50 of 4.89 (MTT; 48 h).
The pIC50 of `COc1cc([C@@H]2C[C@@H](C)OC(=O)c3cc4ccccn4c32)cc(OC)c1OC` (racemic) is reported as less than 4.00 (resazurin; 72 h).
The pIC50 of `CC(C)C[C@H](NC(=O)[C@H](Cc1ccccc1)NC(=O)c1cnccn1)B(O)O` is reported as 7.89 (ATP luminescence).
`COc1ccc(-c2nc3ccccc3[nH]2)cc1O` has a pIC50 of 4.05 (MTT; 48 h).
The pIC50 of `FC(F)(F)c1cccc(Nc2ncnc3ccc(-c4ccc(Cl)cc4)cc23)c1` is reported as 4.94 (MTT; 24 h).
`CSc1ccc(-c2nc3ccc(C)cc3n2Cc2ccccc2)cc1` has a pIC50 of 4.66 (MTT).
With `O=C(CCl)Nc1ccc2c(Nc3cccc(C(F)(F)F)c3)ncnc2c1` the pIC50 was 5.16 (MTT; 24 h).
`O=C(CSc1nc2ccc(N=Cc3ccc(Sc4nnnn4-c4ccccc4)o3)cc2s1)N1CCOCC1` has a pIC50 of 4.31 (MTT; 72 h).
`COc1cccc2c1C(=O)c1c(O)c3c(c(O)c1C2=O)C[C@@](O)(C(=O)CO)C[C@@H]3O[C@H]1C[C@H](N)[C@H](O)[C@H](C)O1` has a pIC50 of 5.37 (MTT).
